The source made the active and inactive calls. The calls are words filed in the database; no cut-off is given here.
Tests used:
[1] = target: NAD(P)H dehydrogenase [quinone] 1 (Homo sapiens) (UniProt P15559); test: Substrate activity at NQO1 in human HepG2 cells assessed as reduction in cell viability by WST-1 assay; format: cell-based
HepG2 [2] = test: Suppression of rotenone-induced ATP depletion in human HepG2 cells assessed as rescue of ATP level at 5 uM incubated for 2 hrs in presence of NQO1 irreversible inhibitor ES936 by Celltiter-Glo assay; format: functional, cell-based
HepG2 [3] = test: Suppression of rotenone-induced ATP depletion in human HepG2 cells assessed as increase in rescue of ATP level at 1 uM incubated for 2 hrs by Celltiter-Glo assay; format: functional, cell-based
Outline: (§1)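 HepG2 cells seeded 10×10^3 per well in 1 g/L glucose, 2% FBS medium the day before. Switched to glucose- and FBS-free medium containing 10 µM rotenone, with compound added at the same time, 2 h at 37 °C. ATP read by CellTiter-Glo luminescence, normalized to DMSO cells without rotenone. Mean ± SEM of ≥3 independent runs. Complex III inhibitors, where used, at 50 nM.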

SH-SY5Y [4] = test: Cytotoxicity against human SH-SY5Y cells assessed as reduction in cell viability incubated for 24 hrs by Celltiter-blue assay; format: cell-based
HepG2 [5] = test: Cytotoxicity against human HepG2 cells assessed as reduction in cell viability incubated for 24 hrs by Celltiter-blue assay; format: cell-based; settings: HepG2, 24 h
HepG2 [6] = test: Suppression of rotenone-induced ATP depletion in human HepG2 cells assessed as rescue of ATP level at 5 uM incubated for 2 hrs in presence of complex III inhibitor myxothiazol by Celltiter-Glo assay; format: functional, cell-based; outline: as §1
SH-SY5Y [7] = test: Cytotoxicity against human SH-SY5Y cells assessed as reduction in cell viability by WST-1 assay; format: cell-based
[8] = target: NAD(P)H dehydrogenase [quinone] 1 (Homo sapiens) (UniProt P15559); test: Substrate activity at recombinant NQO1 (unknown origin) assessed as reduction in NADH level at 20 uM measured for 6 mins by microplate reader analysis
[9] = target: NAD(P)H dehydrogenase [quinone] 1 (Homo sapiens) (UniProt P15559); test: Substrate activity at NQO1 in human HepG2 cells assessed as reduction in cell viability in presence of NQO1 inhibitor dicoumarol by WST-1 assay; format: cell-based
HepG2 [10] = test: Suppression of rotenone-induced ATP depletion in human HepG2 cells assessed as rescue of ATP level at 5 uM incubated for 2 hrs in presence of NQO1 inhibitor dicoumarol by Celltiter-Glo assay; format: functional, cell-based
HepG2 [11] = test: Suppression of rotenone-induced ATP depletion in human HepG2 cells assessed as increase in rescue of ATP level at 0.1 to 1 uM incubated for 2 hrs by Celltiter-Glo assay; format: functional, cell-based; settings: dose microM 0.1-1, time 2.0 hrs; outline: as §1
[12] = Cytotoxicity against […] assessed as reduction in cell viability by WST-1 assay; format: cell-based; settings: r28
[13] = Cytotoxicity against C57BL/6J mouse RGC cells assessed as reduction in number of cells at 100 uM incubated for 24 hrs by Hoechst 33342 staining based counting method; format: cell-based
Outline: (§2)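 Retinal explants from 6–8 month old female wild-type C57BL/6J mice, enucleated eyes placed in ice-cold HBSS. Explants incubated 24 h ex vivo in pre-warmed Neurobasal A with compounds in 0.1% DMSO, alone for toxicity or with 100 µM rotenone for activity. Hoechst 33342-stained nuclei (and anti-RBPMS-positive RGCs) counted in the central retina ganglion cell layer. Mean ± SEM, 1-way ANOVA with Tukey.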

RGC = test: Cytoprotection against rotenone-induced C57BL/6J mouse retinal ganglion cells loss assessed as increase in cell survival at 3 uM incubated for 24 hrs by Hoechst 33342 staining based counting method; format: functional, tissue-based; settings: in the assay text read “anti-RBPMS antibody staining” for “Hoechst 33342 staining”; outline: as §2
HepG2 [14] = test: Cytotoxicity against human HepG2 cells assessed as cell reduction in cell viability at 25 uM incubated for 24 hrs by Celltiter-blue assay; format: cell-based; settings: hepg2, 24 h
Outline: (§3)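 HepG2 or SH-SY5Y seeded 10×10^3 per well the day before in 1 g/L glucose medium with 2% FBS. Medium replaced with fresh 2% FBS, 1 g/L glucose medium containing compound (25 µM) for 24 h at 37 °C. CellTiter-Blue added for 4 h, fluorescence read at 560/590 nm. Viability given as % of vehicle/untreated cells. Mean ± SEM of ≥3 independent runs.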

SH-SY5Y [15] = test: Cytotoxicity against human SH-SY5Y cells assessed as reduction in cell viability at 25 uM incubated for 24 hrs by Celltiter-blue assay; format: cell-based; outline: as §3
[16] = Suppression of rotenone-induced ATP depletion in human HepG2 cells assessed as rescue of ATP level incubated for 2 hrs by Celltiter-Glo assay relative to control; format: functional; parameters: concentration or dose not given beside the values; outline: as §1
HepG2 [17] = test: Suppression of rotenone-induced ATP depletion in human HepG2 cells assessed as rescue of ATP level at 5 uM incubated for 2 hrs in presence of complex III inhibitor antimycin by Celltiter-Glo assay; format: functional, cell-based; outline: as §1
[18] = Suppression of rotenone-induced ATP depletion in human HepG2 cells incubated for 2 hrs by Celltiter-Glo assay; format: functional, cell-based; settings: HepG2, 2 h; outline: as §1
[19] = Cytotoxicity against C57BL/6J mouse RGC cells assessed as reduction in number of cells at 50 uM incubated for 24 hrs by Hoechst 33342 staining based counting method; format: cell-based; outline: as §2
[20] = Cytotoxicity against human HepG2 cells assessed as cell viability at 25 uM incubated for 24 hrs by Celltiter-blue assay relative to control; format: cell-based; settings: read-out: Activity; outline: as §3

Chain of NAD(P)H dehydrogenase [quinone] 1 (Homo sapiens) (P15559 whole entry): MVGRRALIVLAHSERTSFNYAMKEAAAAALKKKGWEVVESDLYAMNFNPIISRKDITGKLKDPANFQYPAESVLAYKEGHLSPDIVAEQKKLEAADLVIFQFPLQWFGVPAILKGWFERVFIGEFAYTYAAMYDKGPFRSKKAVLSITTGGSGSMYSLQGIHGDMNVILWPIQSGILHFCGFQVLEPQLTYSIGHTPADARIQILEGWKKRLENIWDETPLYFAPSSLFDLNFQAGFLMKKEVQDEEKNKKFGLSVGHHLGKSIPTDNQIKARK

Activity [8]: Active
SMILES: CSC1=C(Nc2ccc(F)c(C(F)(F)F)c2)C(=O)c2ccccc2C1=O
Activity [1]: Active | Activity (HepG2 [2]): inactive | Activity (HepG2 [3]): Active | IC50 (SH-SY5Y [4]): > 100 µM | IC50 (HepG2 [5]): 30.5 µM | Activity (HepG2 [6]): inactive | Activity (SH-SY5Y [7]): Non-Toxic | Activity [9]: inactive | Activity (HepG2 [10]): inactive | Activity (HepG2 [11]): Active | Activity [12]: Non-Toxic | Activity [13]: Toxic | Activity (RGC): Active | Activity (HepG2 [14]): Toxic | Activity (SH-SY5Y [15]): Toxic | Activity [16]: 55.7% | Activity (HepG2 [17]): inactive | EC50 [18]: 0.36 µM | Activity [19]: Non-Toxic | viability at 24 h, 25 µM [20]: 76.9%

Reference: ChEMBL document CHEMBL4699639, “Discovery of Novel 2-Aniline-1,4-naphthoquinones as Potential New Drug Treatment for Leber's Hereditary Optic Neuropathy (LHON)” (J Med Chem, 2020)
